Columns and labels:
Assay type in all cases: functional
MOLT-4 = test: Cytotoxicity against human MOLT4 cells after 48 hrs by SRB assay; conditions: MOLT-4, 48 h
In short: (§1)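 Second-stage NCI-60 panel run by the NCI Developmental Therapeutics Program, covering nine tumour subpanels. Five concentrations were tested: 0.01, 0.1, 1, 10 and 100 μM. Percentage growth at each level was plotted against log10 drug concentration. GI50, TGI and LC50 were read from these dose-response curves. Subpanel MID values were divided into the full-panel MID to give selectivity ratios.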

SR = test: Cytotoxicity against human SR cells after 48 hrs by SRB assay
In short: (§2)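 NCI-60 five-dose study run by NCI DTP at 0.01, 0.1, 1, 10 and 100 µM. Percentage growth at each level was plotted against log10 concentration for each line, and GI50, TGI and LC50 were read from the dose-response curves.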

A549 = test: Cytotoxicity against human A549 cells after 48 hrs by SRB assay; conditions: A549, 48 h
In short: (§3)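 NCI-60 human tumour cell panel screen, second stage, run by the NCI Developmental Therapeutics Program. Compounds were tested at five concentrations (0.01, 0.1, 1, 10 and 100 μM). Percentage growth was plotted against log10 concentration for each cell line. GI50, TGI and LC50 were taken from these dose-response curves.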

[1] = Cytotoxicity against human EKVX cells after 48 hrs by SRB assay; in short: as §3
HOP-62 = test: Cytotoxicity against human HOP62 cells after 48 hrs by SRB assay; conditions: HOP-62, 48 h; in short: as §3
NCI-H226 = test: Cytotoxicity against human NCI-H226 cells after 48 hrs by SRB assay; conditions: NCI-H226, 48 h; in short: as §1
NCI-H522 = test: Cytotoxicity against human NCI-H522 cells after 48 hrs by SRB assay; conditions: NCI-H522, 48 h; in short: as §1
HCC 2998 = test: Cytotoxicity against human HCC2998 cells after 48 hrs by SRB assay; conditions: HCC 2998, 48 h; in short: as §3
HT-29 = test: Cytotoxicity against human HT-29 cells after 48 hrs by SRB assay; conditions: HT-29, 48 h; in short: as §3
KM12 = test: Cytotoxicity against human KM12 cells after 48 hrs by SRB assay; conditions: KM12, 48 h; in short: as §3
SW-620 = test: Cytotoxicity against human SW620 cells after 48 hrs by SRB assay; conditions: SW-620, 48 h; in short: as §2
SF-295 = test: Cytotoxicity against human SF295 cells after 48 hrs by SRB assay; conditions: SF-295, 48 h; in short: as §1
SF-539 = test: Cytotoxicity against human SF539 cells after 48 hrs by SRB assay; conditions: SF-539, 48 h; in short: as §1
SNB-75 = test: Cytotoxicity against human SNB75 cells after 48 hrs by SRB assay; conditions: SNB-75, 48 h; in short: as §2
U-251 = test: Cytotoxicity against human U251 cells after 48 hrs by SRB assay; conditions: U-251, 48 h; in short: as §2
Malme-3M = test: Cytotoxicity against human MALME-3M cells after 48 hrs by SRB assay; in short: as §3
UACC-257 = test: Cytotoxicity against human UACC257 cells after 48 hrs by SRB assay; conditions: UACC-257, 48 h; in short: as §2
UACC-62 = test: Cytotoxicity against human UACC62 cells after 48 hrs by SRB assay; conditions: UACC-62, 48 h; in short: as §2
OVCAR-3 = test: Cytotoxicity against human OVCAR3 cells after 48 hrs by SRB assay; conditions: OVCAR-3, 48 h; in short: as §1
OVCAR-4 = test: Cytotoxicity against human OVCAR4 cells after 48 hrs by SRB assay; conditions: OVCAR-4, 48 h; in short: as §1
NCI/ADR-RES = test: Cytotoxicity against human NCI/ADR-RES cells after 48 hrs by SRB assay; in short: as §1
786-0 = test: Cytotoxicity against human 786-0 cells after 48 hrs by SRB assay; conditions: 786-0, 48 h; in short: as §3
SN12C = test: Cytotoxicity against human SN12C cells after 48 hrs by SRB assay; in short: as §1
UO-31 = test: Cytotoxicity against human UO31 cells after 48 hrs by SRB assay; conditions: UO-31, 48 h; in short: as §2
DU-145 = test: Cytotoxicity against human DU145 cells after 48 hrs by SRB assay; conditions: DU-145, 48 h; in short: as §3
T47D = test: Cytotoxicity against human T47D cells after 48 hrs by SRB assay; in short: as §2
[2] = Cytotoxicity against human leukemia cells assessed as growth inhibition after 48 hrs by SRB assay; conditions: Leukemia cell
In short: (§4)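 Values come from the NCI-60 five-dose panel (0.01–100 µM). The subpanel MID is the mean GI50 over the lines of that tumour subpanel. The selectivity ratio is the full-panel MID divided by the subpanel MID; 3–6 is rated moderate and >6 high.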

[3] = Cytotoxicity against human melanoma cells assessed as growth inhibition after 48 hrs by SRB assay; conditions: Melanoma cell; in short: as §4
[4] = Cytotoxicity against human renal cancer cells assessed as growth inhibition after 48 hrs by SRB assay; conditions: Cancer cell lines; in short: as §4
[5] = Cytotoxicity against human breast cancer cells assessed as growth inhibition after 48 hrs by SRB assay; conditions: Cancer cell lines; in short: as §4
[6] = read-out: LC50 (the source's name)

Which GI50 (MOLT-4) does the source give for `O=C1c2ccccc2C(=O)c2c1cc(SCc1ccccc1)c1nsnc21` here?
The GI50 was 1.2 µM.

What about the LC50 (MOLT-4) of the same compound?
The LC50 was over 50 µM.

What about the TGI (MOLT-4) of the same compound?
The TGI was 3.62 µM.

What about the GI50 (SR) of the same compound?
The GI50 was 1.99 µM.

What about the LC50 (SR) of the same compound?
The LC50 was over 50 µM.

And the TGI (SR)?
The TGI was 13.1 µM.

And the GI50 (A549)?
The GI50 was over 50 µM.

What about the LC50 (concentration killing 50% of cells) (A549) of the same compound?
Its LC50 (concentration killing 50% of cells) is over 50 µM.

And the TGI (A549)?
The TGI was over 50 µM.

What about the GI50 [1] of the same compound?
The GI50 was 14.2 µM.

What about the LC50 [1] of the same compound?
Its LC50 is over 50 µM.

And the TGI [1]?
Its TGI is 26.3 µM.

What about the GI50 (HOP-62) of the same compound?
The GI50 was 10.7 µM.

What about the LC50 (HOP-62) of the same compound?
The LC50 was 30.4 µM.

And the TGI (HOP-62)?
The TGI was 13.6 µM.

What about the GI50 (NCI-H226) of the same compound?
Its GI50 is over 50 µM.

What about the LC50 (concentration killing 50% of starting cells) (NCI-H226) of the same compound?
Its LC50 (concentration killing 50% of starting cells) is over 50 µM.

What about the TGI (NCI-H226) of the same compound?
The TGI was 35.2 µM.

What about the GI50 (NCI-H522) of the same compound?
Its GI50 is 8.64 µM.

And the LC50 (concentration giving 50% net cell kill) (NCI-H522)?
Its LC50 (concentration giving 50% net cell kill) is over 50 µM.

What about the TGI (NCI-H522) of the same compound?
The TGI was over 50 µM.

And the GI50 (HCC 2998)?
The GI50 was over 50 µM.

And the LC50 (HCC 2998)?
Its LC50 is over 50 µM.

What about the TGI (HCC 2998) of the same compound?
The TGI was over 50 µM.

What about the GI50 (HT-29) of the same compound?
The GI50 was over 50 µM.

And the LC50 (HT-29)?
Its LC50 is over 50 µM.

And the TGI (HT-29)?
Its TGI is over 50 µM.

And the GI50 (KM12)?
The GI50 was 19.5 µM.

What about the LC50 (concentration killing 50% of cells) (KM12) of the same compound?
Its LC50 (concentration killing 50% of cells) is over 50 µM.

And the TGI (KM12)?
The TGI was over 50 µM.

And the GI50 (SW-620)?
Its GI50 is 9.99 µM.

What about the LC50 (50% lethal concentration) (SW-620) of the same compound?
The LC50 (50% lethal concentration) was 35.1 µM.

What about the TGI (SW-620) of the same compound?
Its TGI is 18.7 µM.

And the GI50 (SF-295)?
Its GI50 is over 50 µM.

What about the LC50 (SF-295) of the same compound?
The LC50 was over 50 µM.

And the TGI (SF-295)?
Its TGI is over 50 µM.

What about the GI50 (SF-539) of the same compound?
The GI50 was 10.5 µM.

And the LC50 (SF-539)?
Its LC50 is 38.9 µM.

And the TGI (SF-539)?
Its TGI is 20.2 µM.

And the GI50 (SNB-75)?
Its GI50 is 8.26 µM.

What about the LC50 (concentration killing 50% of cells) (SNB-75) of the same compound?
Its LC50 (concentration killing 50% of cells) is 31 µM.

What about the TGI (SNB-75) of the same compound?
The TGI was 16 µM.

And the GI50 (U-251)?
Its GI50 is 6.46 µM.

And the LC50 (U-251)?
Its LC50 is 30.3 µM.

What about the TGI (U-251) of the same compound?
Its TGI is 14 µM.

What about the GI50 (Malme-3M) of the same compound?
The GI50 was 11 µM.

And the LC50 (Malme-3M)?
The LC50 was 44.6 µM.

What about the TGI (Malme-3M) of the same compound?
The TGI was 22.2 µM.

And the GI50 (UACC-257)?
The GI50 was 9.05 µM.

And the LC50 (UACC-257)?
The LC50 was 35.4 µM.

What about the TGI (UACC-257) of the same compound?
The TGI was 17.1 µM.

And the GI50 (UACC-62)?
The GI50 was 8.22 µM.

And the LC50 (UACC-62)?
The LC50 was 33.7 µM.

And the TGI (UACC-62)?
Its TGI is 18.6 µM.

What about the GI50 (OVCAR-3) of the same compound?
The GI50 was 8.16 µM.

And the TGI (OVCAR-3)?
Its TGI is 15.1 µM.

And the CC50 (OVCAR-3; [6])?
Its CC50 is 27.9 µM.

And the GI50 (OVCAR-4)?
Its GI50 is 6.05 µM.

What about the LC50 (OVCAR-4) of the same compound?
Its LC50 is 29 µM.

What about the TGI (OVCAR-4) of the same compound?
The TGI was 13.2 µM.

And the GI50 (NCI/ADR-RES)?
Its GI50 is 12.9 µM.

What about the LC50 (concentration killing 50% of cells) (NCI/ADR-RES) of the same compound?
Its LC50 (concentration killing 50% of cells) is over 50 µM.

And the TGI (NCI/ADR-RES)?
Its TGI is over 50 µM.

What about the GI50 (786-0) of the same compound?
The GI50 was 12.3 µM.

What about the LC50 (concentration killing 50% of cells) (786-0) of the same compound?
Its LC50 (concentration killing 50% of cells) is over 50 µM.

What about the TGI (786-0) of the same compound?
Its TGI is 25.4 µM.

And the GI50 (SN12C)?
Its GI50 is 7.16 µM.

And the TGI (SN12C)?
Its TGI is 14.5 µM.

What about the CC50 (SN12C; [6]) of the same compound?
The CC50 was 29.3 µM.

And the GI50 (UO-31)?
The GI50 was 7.83 µM.

And the LC50 (UO-31)?
The LC50 was 43.5 µM.

What about the TGI (UO-31) of the same compound?
Its TGI is 18.5 µM.

What about the GI50 (DU-145) of the same compound?
The GI50 was 10.2 µM.

What about the LC50 (DU-145) of the same compound?
The LC50 was 38.8 µM.

And the TGI (DU-145)?
The TGI was 19.9 µM.

And the GI50 (T47D)?
The GI50 was 1.16 µM.

What about the LC50 (concentration killing 50% of cells) (T47D) of the same compound?
Its LC50 (concentration killing 50% of cells) is 42.9 µM.

And the TGI (T47D)?
The TGI was 5.29 µM.

What about the GI50 [2] of the same compound?
The GI50 was 2.67 µM.

And the GI50 [3]?
Its GI50 is 10.6 µM.

And the GI50 [4]?
The GI50 was 12.7 µM.

What about the GI50 [5] of the same compound?
The GI50 was 8 µM.
